Converted amounts (≈) assume the structure as drawn. The source made the active and inactive calls. No cut-off for these calls is given here.
How the values were obtained:
HeLa = experiment: Antiproliferative activity against human HeLa cells after 96 hrs; type: functional, cell-based
How it was run: (§1)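 Cells in growth medium grown with variable compound concentrations at 37 °C in humidified CO2-controlled atmosphere; incubation 48 h for L1210 and FM3A, 72 h for CEM, 96 h for HeLa. Cell number counted by Coulter counter; IC50 = concentration inhibiting proliferation by 50%.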

L1210 = experiment: Antiproliferative activity against mouse L1210 cells after 48 hrs; type: functional, cell-based; settings: L1210, 48 h; how it was run: as §1
CCRF-CEM = experiment: Antiproliferative activity against human CEM cells after 72 hrs; type: cell-based; how it was run: as §1
FM3A = experiment: Antiproliferative activity against mouse FM3A cells after 48 hrs; type: functional, cell-based; how it was run: as §1
[1] = Antiproliferative activity against human NCI60 cells; type: functional, cell-based
[2] = molecular target: T1, Bone morphogenetic protein receptor type-1B (Homo sapiens, UniProt O00238); experiment: Binding affinity to BMPR1B at >30 uM by multi dose competitive binding assay
[3] = molecular target: Casein kinase I isoform gamma-2 (Homo sapiens) (UniProt P78368); experiment: Inhibition of CSNK1G2 at 10 uM after 1 hr by competitive binding assay
How it was run: (§2)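 Single-dose competitive binding at 10 μM against immobilized ATP-site ligands (DiscoveRx): phage-tagged or HEK-293-expressed DNA-tagged kinase with ligand-loaded streptavidin magnetic beads in 20% SeaBlock, 0.17× PBS, 0.05% Tween 20, 6 mM DTT, 1 h room temperature with shaking. Beads washed, eluted with 0.5 μM free ligand for 30 min; bound kinase quantified by qPCR as % binding inhibition.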

[4] = molecular target: Casein kinase II subunit alpha' (Homo sapiens) (UniProt P19784); experiment: Inhibition of CSNK2A2 at 10 uM after 1 hr by competitive binding assay; how it was run: as §2
[5] = molecular target: Ribosomal protein S6 kinase alpha-1 (Homo sapiens) (UniProt Q15418); experiment: Inhibition of RPS6KA1 kinase at 10 uM after 1 hr by competitive binding assay; how it was run: as §2
[6] = molecular target: Tyrosine-protein kinase BTK (Homo sapiens) (UniProt Q06187); experiment: Inhibition of BTK at 10 uM after 1 hr by competitive binding assay; how it was run: as §2
[7] = molecular target: T1, Bone morphogenetic protein receptor type-1B; experiment: Inhibition of BMPR1B at 10 uM after 1 hr by competitive binding assay; how it was run: as §2
[8] = molecular target: MAP/microtubule affinity-regulating kinase 3 (Homo sapiens) (UniProt P27448); experiment: Inhibition of MARK3 at 10 uM after 1 hr by competitive binding assay
[9] = molecular target: Serine/threonine-protein kinase PAK 3 (Homo sapiens) (UniProt O75914); experiment: Inhibition of PAK3 at 10 uM after 1 hr by competitive binding assay; how it was run: as §2
[10] = molecular target: Receptor-type tyrosine-protein kinase FLT3 (Homo sapiens) (UniProt P36888); experiment: Inhibition of FLT-3 kinase at 10 uM after 1 hr by competitive binding assay; how it was run: as §2
[11] = molecular target: Non-receptor tyrosine-protein kinase TYK2 (Homo sapiens) (UniProt P29597); experiment: Inhibition of TYK2 at 10 uM after 1 hr by competitive binding assay; how it was run: as §2
[12] = molecular target: Inhibitor of nuclear factor kappa-B kinase subunit alpha (Homo sapiens) (UniProt O15111); experiment: Inhibition of IKKalpha at 10 uM after 1 hr by competitive binding assay; how it was run: as §2

## CNC(=O)NC[C@H]1O[C@@H](n2cnc3c(NC(=O)Nc4ccc([N+](=O)[O-])cc4)ncnc32)[C@H](O[Si](C)(C)C(C)(C)C)[C@@H]1O[Si](C)(C)C(C)(C)C
HeLa
  IC50: > 200 mg/L
L1210
  IC50: ≥ 200 mg/L
CCRF-CEM
  IC50: > 200 mg/L
FM3A
  IC50: > 200 mg/L

## CNC(=O)OC[C@H]1O[C@@H](n2cnc3c(NC(=O)Nc4ccccc4)ncnc32)[C@H](O[Si](C)(C)C(C)(C)C)[C@@H]1O[Si](C)(C)C(C)(C)C
HeLa
  IC50: ≥ 200 mg/L
L1210
  IC50: 160 mg/L (≈ 238 µM)
CCRF-CEM
  IC50: > 200 mg/L
FM3A
  IC50: > 200 mg/L

## CNC(=O)NC[C@H]1O[C@@H](n2cnc3c(NC(=O)Nc4cccc(I)c4)ncnc32)[C@H](O[Si](C)(C)C(C)(C)C)[C@@H]1O[Si](C)(C)C(C)(C)C
HeLa
  IC50: 21 mg/L (≈ 26.4 µM)
L1210
  IC50: 38 mg/L (≈ 47.7 µM)
CCRF-CEM
  IC50: 182 mg/L (≈ 228 µM)

## CNC(=O)OC[C@H]1O[C@@H](n2cnc3c(NC(=O)Nc4ccc(OC)cc4)ncnc32)[C@H](O[Si](C)(C)C(C)(C)C)[C@@H]1O[Si](C)(C)C(C)(C)C
HeLa
  IC50: ≥ 200 mg/L
L1210
  IC50: > 200 mg/L
CCRF-CEM
  IC50: > 200 mg/L
FM3A
  IC50: > 200 mg/L

## CNC(=O)NC[C@H]1O[C@@H](n2cnc3c(NC(=O)Nc4ccc(OC)cc4)ncnc32)[C@H](O[Si](C)(C)C(C)(C)C)[C@@H]1O[Si](C)(C)C(C)(C)C
HeLa
  IC50: 2.6 mg/L (≈ 3.71 µM)
L1210
  IC50: 3.8 mg/L (≈ 5.42 µM)
CCRF-CEM
  IC50: 5.2 mg/L (≈ 7.42 µM)
FM3A
  IC50: 5.8 mg/L (≈ 8.27 µM)

## CNC(=O)OC[C@H]1O[C@@H](n2cnc3c(NC(=O)NCc4ccccc4)ncnc32)[C@H](O[Si](C)(C)C(C)(C)C)[C@@H]1O[Si](C)(C)C(C)(C)C
HeLa
  IC50: 23 mg/L (≈ 33.5 µM)
L1210
  IC50: 101 mg/L (≈ 147 µM)
CCRF-CEM
  IC50: > 200 mg/L
FM3A
  IC50: > 200 mg/L

## CNC(=O)NC[C@H]1O[C@@H](n2cnc3c(NC(=O)Nc4ccccc4)ncnc32)[C@H](O[Si](C)(C)C(C)(C)C)[C@@H]1O[Si](C)(C)C(C)(C)C
[1]
  IC50: < 10 µM
HeLa
  IC50: 3.2 mg/L (≈ 4.77 µM)
[2]
  Activity: inactive
L1210
  IC50: 3.8 mg/L (≈ 5.66 µM)
CCRF-CEM
  IC50: 8.3 mg/L (≈ 12.4 µM)
FM3A
  IC50: 5.9 mg/L (≈ 8.79 µM)

## CNC(=O)OC[C@H]1O[C@@H](n2cnc3c(NC(=O)Nc4cccc(I)c4)ncnc32)[C@H](O[Si](C)(C)C(C)(C)C)[C@@H]1O[Si](C)(C)C(C)(C)C
HeLa
  IC50: > 200 mg/L
L1210
  IC50: > 200 mg/L
CCRF-CEM
  IC50: > 200 mg/L
FM3A
  IC50: > 200 mg/L

## CCCNC(=O)Nc1ncnc2c1ncn2[C@@H]1O[C@H](CNC(=O)NC)[C@@H](O[Si](C)(C)C(C)(C)C)[C@H]1O[Si](C)(C)C(C)(C)C
HeLa
  IC50: 3.3 mg/L (≈ 5.18 µM)
L1210
  IC50: 3.9 mg/L (≈ 6.12 µM)
CCRF-CEM
  IC50: 4.4 mg/L (≈ 6.91 µM)
FM3A
  IC50: 4.7 mg/L (≈ 7.38 µM)

## CCOC(=O)C[C@H]1[C@@H](O[Si](C)(C)C(C)(C)C)[C@H](n2cnc3c(NC(=O)Nc4ccccc4)ncnc32)O[C@@H]1CNC(=O)NC
[3]
  inhibition: 38%
[4]
  inhibition: 31%
[5]
  inhibition: 40%
[6]
  inhibition: 35%
[7]
  inhibition: 47%
[8]
  inhibition: 34%
[9]
  inhibition: 33%
[10]
  inhibition: 31%
[11]
  inhibition: 31%
[12]
  inhibition: 37%

## CNC(=O)NC[C@H]1O[C@@H](n2cnc3c(NC(=O)NCc4ccccc4)ncnc32)[C@H](O[Si](C)(C)C(C)(C)C)[C@@H]1O[Si](C)(C)C(C)(C)C
HeLa
  IC50: 3.8 mg/L (≈ 5.55 µM)
L1210
  IC50: 4.6 mg/L (≈ 6.72 µM)
CCRF-CEM
  IC50: 8.3 mg/L (≈ 12.1 µM)
FM3A
  IC50: 9.2 mg/L (≈ 13.4 µM)

Source: ChEMBL document CHEMBL1933013, “Synthesis, SAR, and preliminary mechanistic evaluation of novel antiproliferative N⁶,5'-bis-ureido- and 5'-carbamoyl-N⁶-ureidoadenosine derivatives” (Bioorg Med Chem, 2012)
